Values after ≈ are worked out from the molar mass of the structure shown.
Tests used:
Anopheles gambiae [1] = assay: Tarsal contact toxicity in Anopheles gambiae G3 (MRA-112) assessed as mortality measured at 24 hrs by filter paper assay; format: functional
In short: (§1)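 Non-blood-fed adult females, 3–5 days old, followed a modified 2006 WHO tube assay. Filter papers (15 × 12 cm) were treated with ethanolic carbamate and dried overnight. Mosquitoes were exposed 1 h, then given 10% sugar water, at 24 ± 1 °C and 75% RH; mortality was read at 24 h. G3 used 20-25/batch in triplicate and Akron 10-15 in duplicate. LC50 was from probit analysis of typically 5-8 concentrations.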

Anopheles gambiae [2] = assay: Tarsal contact toxicity in Anopheles gambiae Akron (MRA-913) assessed as mortality measured at 24 hrs by filter paper assay; format: functional; in short: as §1
Anopheles gambiae [3] = assay: Tarsal contact toxicity in Anopheles gambiae G3 (MRA-112) assessed as mortality measured at 1000 ug/mL at 24 hrs by filter paper assay; format: functional; in short: as §1
[4] = Inhibition of recombinant Anopheles gambiae AChE G119S mutant compound incubated for up to 60 mins at approximately 10 mins interval; design: unit not given here
In short: (§2)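 Recombinant AgAChE enzymes were incubated with typically five inhibitor concentrations plus an inhibitor-free control. Residual activity v/v0 was read by Ellman assay against a time-matched control, at 23 ± 1°C, pH 7.7, 0.1% (v/v) DMSO. kobs is the slope of ln(v/v0) vs time, from at least two experiments. ki is the slope of kobs vs [I] in the linear, non-saturating range. Duplicate wells.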

Acetylcholinesterase = Acetylcholinesterase (Homo sapiens, UniProt P22303); assay: Inhibition of recombinant human AChE; design: unit not given here
Sequence of Acetylcholinesterase (P22303 whole entry): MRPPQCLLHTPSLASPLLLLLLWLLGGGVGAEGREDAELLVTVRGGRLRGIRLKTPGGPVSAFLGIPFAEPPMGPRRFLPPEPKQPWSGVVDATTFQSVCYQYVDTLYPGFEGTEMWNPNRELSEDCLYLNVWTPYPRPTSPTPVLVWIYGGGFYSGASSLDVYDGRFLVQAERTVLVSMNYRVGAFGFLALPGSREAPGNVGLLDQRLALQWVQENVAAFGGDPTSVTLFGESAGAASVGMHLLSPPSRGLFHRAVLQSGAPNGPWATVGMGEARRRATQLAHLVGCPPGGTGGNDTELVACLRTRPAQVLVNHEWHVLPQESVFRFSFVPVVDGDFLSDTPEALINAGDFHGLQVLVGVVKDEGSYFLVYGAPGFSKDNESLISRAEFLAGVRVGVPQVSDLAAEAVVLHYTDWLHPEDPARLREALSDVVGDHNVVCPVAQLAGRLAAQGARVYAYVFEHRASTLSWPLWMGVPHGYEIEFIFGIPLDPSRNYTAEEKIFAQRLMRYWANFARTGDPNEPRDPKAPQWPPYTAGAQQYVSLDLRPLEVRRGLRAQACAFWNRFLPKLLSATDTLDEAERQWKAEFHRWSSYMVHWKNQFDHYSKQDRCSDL

Anopheles gambiae [5] = assay: Tarsal contact toxicity in Anopheles gambiae Akron (MRA-913) assessed as mortality measured at 200 ug/mL at 24 hrs by filter paper assay; format: functional; in short: as §1
[6] = Inhibition of recombinant wild-type Anopheles gambiae AChE compound incubated for up to 6 min at approximately 1 min interval; design: unit not given here; in short: as §2
Anopheles gambiae [7] = assay: Tarsal contact toxicity in Anopheles gambiae Akron (MRA-913) assessed as mortality measured at 1000 ug/mL at 24 hrs by filter paper assay; format: functional; in short: as §1

SMILES: CNC(=O)Oc1ccccc1OC(C)C [PROPOXUR]
- LC50 (Anopheles gambiae [1]): 39 µg/mL (≈ 186 µM)
- LC50 (Anopheles gambiae [2]): > 5000 µg/mL

SMILES: CN(C)C(=O)Oc1cc(CCC2CC2)on1
- LC50 (Anopheles gambiae [1]): 191 µg/mL (≈ 852 µM)
- LC50 (Anopheles gambiae [2]): 198 µg/mL (≈ 883 µM)

SMILES: CNC(=O)Oc1cccc2c1OC(C)(C)O2 [BENDIOCARB]
- LC50 (Anopheles gambiae [1]): 16 µg/mL (≈ 71.7 µM)
- LC50 (Anopheles gambiae [2]): > 5000 µg/mL

SMILES: CCC(C)Cc1cc(OC(=O)N(C)C)no1 (stereo not drawn)
- mortality at 1000 µg/mL (Anopheles gambiae [3]): 30%

SMILES: CCCC(C)c1cc(=O)n(C(=O)N(C)C)o1 (stereo not drawn)
- LC50 (Anopheles gambiae [1]): 153 µg/mL (≈ 676 µM)
- LC50 (Anopheles gambiae [2]): 75 µg/mL (≈ 331 µM)

SMILES: CCCC(C)c1cc(OC(=O)N(C)CC)no1 (stereo not drawn)
- LC50 (Anopheles gambiae [1]): 410 µg/mL (≈ 1710 µM)
- LC50 (Anopheles gambiae [2]): 574 µg/mL (≈ 2390 µM)

SMILES: CCC(C)c1cc(OC(=O)N(C)C)no1 (stereo not drawn)
- LC50 (Anopheles gambiae [1]): 41 µg/mL (≈ 193 µM)
- LC50 (Anopheles gambiae [2]): 58 µg/mL (≈ 273 µM)

SMILES: CC(C)Cc1cc(=O)n(C(=O)N(C)C)o1
- Ki [4]: 0.55
- LC50 (Anopheles gambiae [1]): 201 µg/mL (≈ 947 µM)
- Ki (Acetylcholinesterase): 30.9
- mortality at 200 µg/mL (Anopheles gambiae [5]): 25%
- Ki [6]: 252

SMILES: CCCC(C)c1cc(=O)n(C(=O)N(CC)CC)o1 (stereo not drawn)
- mortality at 1000 µg/mL (Anopheles gambiae [3]): 15%

SMILES: CCCC(C)c1cc(=O)n(C(=O)N(C)CC)o1 (stereo not drawn)
- LC50 (Anopheles gambiae [1]): 400 µg/mL (≈ 1660 µM)
- LC50 (Anopheles gambiae [2]): 614 µg/mL (≈ 2560 µM)

SMILES: CN(C)C(=O)Oc1cc(C2CC2)on1
- mortality at 1000 µg/mL (Anopheles gambiae [3]): 0%

SMILES: CNC(=O)Oc1cccc(C(C)(C)C)c1
- LC50 (Anopheles gambiae [1]): 37 µg/mL (≈ 179 µM)
- LC50 (Anopheles gambiae [2]): > 5000 µg/mL

SMILES: CN(C)C(=O)n1oc(CCC2CC2)cc1=O
- LC50 (Anopheles gambiae [1]): 133 µg/mL (≈ 593 µM)
- LC50 (Anopheles gambiae [2]): 144 µg/mL (≈ 642 µM)

SMILES: CCC(CC)c1cc(OC(=O)N(C)C)no1
- mortality at 1000 µg/mL (Anopheles gambiae [3]): 70%

SMILES: CC(C)CCc1cc(=O)n(C(=O)N(C)C)o1
- Ki [4]: 0.4
- LC50 (Anopheles gambiae [1]): 73 µg/mL (≈ 323 µM)
- Ki (Acetylcholinesterase): 80.9
- LC50 (Anopheles gambiae [2]): 68 µg/mL (≈ 301 µM)
- Ki [6]: 266

SMILES: CCCC(C)c1cc(=O)n(C(=O)N2CCC2)o1 (stereo not drawn)
- mortality at 1000 µg/mL (Anopheles gambiae [3]): 78%

SMILES: CN(C)C(=O)Oc1cc(C2CCCC2)on1
- mortality at 1000 µg/mL (Anopheles gambiae [3]): 60%

SMILES: Cc1cc(=O)n(C(=O)N(C)C)o1
- mortality at 1000 µg/mL (Anopheles gambiae [3]): 0%

SMILES: CNC(=O)O/N=C/C(C)(C)SC [ALDICARB]
- LC50 (Anopheles gambiae [1]): 70 µg/mL (≈ 368 µM)
- LC50 (Anopheles gambiae [2]): 32 µg/mL (≈ 168 µM)

SMILES: CN(C)C(=O)Oc1cc(CCC2CCCC2)on1
- Ki [4]: 0.12
- LC50 (Anopheles gambiae [1]): 674 µg/mL (≈ 2670 µM)
- Ki (Acetylcholinesterase): 13.1
- Ki [6]: 0.6

SMILES: CCC(CC)c1cc(=O)n(C(=O)N(C)C)o1
- LC50 (Anopheles gambiae [1]): 38 µg/mL (≈ 168 µM)
- LC50 (Anopheles gambiae [2]): 40 µg/mL (≈ 177 µM)

SMILES: CN(C)C(=O)n1oc(CC(C)(C)C)cc1=O
- mortality at 1000 µg/mL (Anopheles gambiae [3]): 80%

SMILES: CCCC(C)c1cc(OC(=O)N(C)C)no1 (stereo not drawn)
- Ki [4]: 30.6
- LC50 (Anopheles gambiae [1]): 234 µg/mL (≈ 1030 µM)
- Ki (Acetylcholinesterase): 50.9
- LC50 (Anopheles gambiae [2]): 296 µg/mL (≈ 1310 µM)
- Ki [6]: 416

SMILES: CN(C)C(=O)n1oc(CCC2CCC2)cc1=O
- mortality at 1000 µg/mL (Anopheles gambiae [3]): 30%

SMILES: CN(C)C(=O)n1oc(CCC2CCCC2)cc1=O
- mortality at 1000 µg/mL (Anopheles gambiae [3]): 0%

SMILES: CCC(C)c1cc(=O)n(C(=O)N(C)C)o1 (stereo not drawn)
- LC50 (Anopheles gambiae [1]): 63 µg/mL (≈ 297 µM)
- LC50 (Anopheles gambiae [2]): 129 µg/mL (≈ 608 µM)

SMILES: CCCC(C)c1cc(=O)n(C(=O)N2CCOCC2)o1 (stereo not drawn)
- mortality at 1000 µg/mL (Anopheles gambiae [3]): 45%

SMILES: CC(C)CCc1cc(OC(=O)N(C)C)no1
- LC50 (Anopheles gambiae [1]): 415 µg/mL (≈ 1830 µM)
- LC50 (Anopheles gambiae [2]): 429 µg/mL (≈ 1900 µM)

SMILES: CCCC(C)c1cc(OC(=O)N2CCOCC2)no1 (stereo not drawn)
- mortality at 1000 µg/mL (Anopheles gambiae [3]): 10%

SMILES: CN(C)C(=O)n1oc(C2CCC2)cc1=O
- LC50 (Anopheles gambiae [1]): 79 µg/mL (≈ 376 µM)
- LC50 (Anopheles gambiae [2]): 74 µg/mL (≈ 352 µM)

SMILES: CCC(C)Cc1cc(=O)n(C(=O)N(C)C)o1 (stereo not drawn)
- mortality at 1000 µg/mL (Anopheles gambiae [3]): 0%

SMILES: CN(C)C(=O)Oc1cc(CCC2CCC2)on1
- mortality at 1000 µg/mL (Anopheles gambiae [3]): 40%

SMILES: CC(C)c1cc(OC(=O)N(C)C)no1
- LC50 (Anopheles gambiae [1]): 84 µg/mL (≈ 424 µM)
- LC50 (Anopheles gambiae [2]): 116 µg/mL (≈ 585 µM)

SMILES: CC(C)c1cc(=O)n(C(=O)N(C)C)o1
- LC50 (Anopheles gambiae [1]): 316 µg/mL (≈ 1590 µM)
- LC50 (Anopheles gambiae [2]): 182 µg/mL (≈ 918 µM)

SMILES: CCC(C)n1cc(OC(=O)NC)cn1 (stereo not drawn)
- LC50 (Anopheles gambiae [1]): 96 µg/mL (≈ 487 µM)
- LC50 (Anopheles gambiae [2]): 81 µg/mL (≈ 411 µM)

SMILES: CCCC(C)c1cc(=O)n(C(=O)N2CCCC2)o1 (stereo not drawn)
- mortality at 1000 µg/mL (Anopheles gambiae [3]): 77%

SMILES: CC(C)Cc1cc(OC(=O)N(C)C)no1
- LC50 (Anopheles gambiae [1]): 253 µg/mL (≈ 1190 µM)
- LC50 (Anopheles gambiae [2]): 151 µg/mL (≈ 711 µM)

SMILES: CN(C)C(=O)n1oc(C2CC2)cc1=O
- Ki [4]: 0.2
- LC50 (Anopheles gambiae [1]): 278 µg/mL (≈ 1420 µM)
- mortality at 1000 µg/mL (Anopheles gambiae [7]): 10%
- Ki (Acetylcholinesterase): 103
- Ki [6]: 50.5

SMILES: CCCC(C)c1cc(OC(=O)N2CCCC2)no1 (stereo not drawn)
- mortality at 1000 µg/mL (Anopheles gambiae [3]): 0%

SMILES: CN(C)C(=O)Oc1cc(CC(C)(C)C)on1
- Ki [4]: 0.05
- mortality at 1000 µg/mL (Anopheles gambiae [3]): 0%
- Ki (Acetylcholinesterase): 0.44
- Ki [6]: 0.12

SMILES: CN(C)C(=O)n1oc(C2CCCC2)cc1=O
- LC50 (Anopheles gambiae [1]): 105 µg/mL (≈ 468 µM)
- LC50 (Anopheles gambiae [2]): 118 µg/mL (≈ 526 µM)

SMILES: CNC(=O)Oc1cccc2c1OC(C)(C)C2 [CARBOFURAN]
- LC50 (Anopheles gambiae [1]): 16 µg/mL (≈ 72.3 µM)
- LC50 (Anopheles gambiae [2]): > 5000 µg/mL

SMILES: CCCCC(CC)c1cc(OC(=O)N(C)C)no1 (stereo not drawn)
- mortality at 1000 µg/mL (Anopheles gambiae [3]): 0%

SMILES: CN(C)C(=O)Oc1cc(C2CCC2)on1
- LC50 (Anopheles gambiae [1]): 349 µg/mL (≈ 1660 µM)
- LC50 (Anopheles gambiae [2]): 392 µg/mL (≈ 1860 µM)

SMILES: Cc1cc(OC(=O)N(C)C)no1
- mortality at 1000 µg/mL (Anopheles gambiae [3]): 0%
